Test results: ChEMBL document CHEMBL1123201, “7-(Trifluoromethyl)-4-aminoquinoline hypotensives: novel peripheral sympatholytics” (J Med Chem, 1986)
Active and inactive are the calls of the source. The calls are words filed in the database; no cut-off is given here.

Experiments:
Rattus norvegicus [1] = assay: Hypotensive activity in conscious rat 24 hr after 5 mg/kg p.o. administration.; assay type: functional; conditions: route oral
How it was run: (§1)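 Restrained (towel-wrapped, to raise sympathetic tone) conscious female Sprague-Dawley rats with chronic indwelling aortic cannulas exteriorized at the nape; blood pressure recorded directly by transducer before and 4 and 24 h after oral dosing. Compound suspended in carboxymethylcellulose vehicle, 10 mL/kg; doses 50 to 0.05 mg/kg. Two rats averaged per time point; average change ≥5 mmHg taken as significant (p < 0.05).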

Rattus norvegicus [2] = assay: Hypotensive activity in conscious rat 4 hr after 5 mg/kg p.o. administration.; assay type: functional; conditions: route oral; how it was run: as §1
Rattus norvegicus [3] = assay: Compound was tested for hypotensive activity by measuring the average change in mean arterial blood pressure in mmHg after 24 hr at 0.5 mg/Kg oral dosing of a conscious rat; assay type: functional, Artery; how it was run: as §1
Rattus norvegicus [4] = assay: Compound was tested for hypotensive activity by measuring the average change in mean arterial blood pressure in mmHg after 4 hr at 0.5 mg/Kg oral dosing of a conscious rat; assay type: functional, Artery; how it was run: as §1
Rattus norvegicus [5] = assay: Compound was tested for hypotensive activity by measuring the average change in mean arterial blood pressure in mmHg after 4 hr at 50 mg/Kg oral dosing of a conscious rat; assay type: functional, Artery; how it was run: as §1
Rattus norvegicus [6] = assay: Compound was tested for hypotensive activity by measuring the average change in mean arterial blood pressure in mmHg after 24 hr at 50 mg/Kg oral dosing of a conscious rat; assay type: functional, Artery; how it was run: as §1
[7] = Acute toxicity was determined in mice; assay type: organism-based; conditions: mouse, in vivo
Mus musculus [8] = organism: Mus musculus; assay: Lowest dose of compound associated with unacceptable clinical signs.; assay type: functional
Mus musculus [9] = organism: Mus musculus; assay: Lowest dose of compound associated with clinical signs.; assay type: functional
Rattus norvegicus [10] = assay: Compound was tested for hypotensive activity by measuring the average change in mean arterial blood pressure in mmHg after 24 hr at 0.1 mg/Kg oral dosing of a conscious rat; assay type: functional, Artery; how it was run: as §1
Rattus norvegicus [11] = assay: Compound was tested for hypotensive activity by measuring the average change in mean arterial blood pressure in mmHg after 4 hr at 0.1 mg/Kg oral dosing of a conscious rat; assay type: functional, Artery; how it was run: as §1
Rattus norvegicus [12] = assay: Compound was tested for hypotensive activity by measuring the average change in mean arterial blood pressure in mmHg after 4 hr at 10 mg/Kg oral dosing of a conscious rat; assay type: functional, Artery; how it was run: as §1
Rattus norvegicus [13] = assay: Compound was tested for hypotensive activity by measuring the average change in mean arterial blood pressure in mmHg after 24 hr at 10 mg/Kg oral dosing of a conscious rat; assay type: functional, Artery; how it was run: as §1
Rattus norvegicus [14] = assay: Compound was tested for hypotensive activity by measuring the average change in mean arterial blood pressure in mmHg 24 hr after at 50 mg/Kg oral dosing of a conscious rat; assay type: functional, Artery; how it was run: as §1
Rattus norvegicus [15] = assay: Compound was tested for hypotensive activity by measuring the average change in mean arterial blood pressure in mmHg at 4 hr after at 50 mg/Kg oral dosing of a conscious rat; assay type: functional, Artery; how it was run: as §1
Mus musculus [16] = organism: Mus musculus; assay: Lowest dose of compound associated with clinical signs; assay type: functional
Rattus norvegicus [17] = assay: Compound was tested for hypotensive activity by measuring the average change in mean arterial blood pressure in mmHg at 3 mg/Kg oral dosing of a conscious rat; IA is Inactive; assay type: functional, organism-based; conditions: Artery; how it was run: as §1

| SMILES | Activity (Rattus norvegicus [1]) [mmHg] | Activity (Rattus norvegicus [2]) [mmHg] | Activity (Rattus norvegicus [3]) [mmHg] | Activity (Rattus norvegicus [4]) [mmHg] | Activity (Rattus norvegicus [5]) [mmHg] | Activity (Rattus norvegicus [6]) [mmHg] | LD50 [7] [mg/kg] | Dose (Mus musculus [8]) [mg/kg] | Dose (Mus musculus [9]) [mg/kg] | also measured |
| --- | --- | --- | --- | --- | --- | --- | --- | --- | --- | --- |
| Cc1ccccc1N1CCN(S(=O)(=O)c2ccc(Nc3ccnc4cc(C(F)(F)F)ccc34)cc2)CC1 | -13 | -10 | 0 | -1 |  |  |  |  |  |  |
| COc1ccc(C2(O)CCN(C(=O)c3ccc(Nc4ccnc5cc(C(F)(F)F)ccc45)cc3)CC2)cc1 | -5 | -15 |  |  |  |  |  |  |  |  |
| Cc1cccc(C2=CCN(C(=O)c3ccc(Nc4ccnc5cc(C(F)(F)F)ccc45)cc3)CC2)c1 | -8 | -8 |  |  |  |  |  |  |  |  |
| COc1ccccc1N1CCN(C(=O)c2ccc(Nc3ccnc4cc(C(F)(F)F)ccc34)cc2)CC1 |  |  |  |  | -13 | -27 |  |  |  |  |
| O=C(c1ccc(Nc2ccnc3cc(C(F)(F)F)ccc23)cc1)N1CCN(c2ccccn2)CC1 | -13 | -10 | -2 | 2 |  |  | 1400 | 316 | <100 |  |
| COc1cc(N2CCN(C(=O)c3ccc(Nc4ccnc5cc(C(F)(F)F)ccc45)cc3)CC2)nc(OC)n1 | -24 | -10 | -12 | -2 | -13 | -29 | > 3160 | <100 | <100 |  |
| O=C(c1ccc(Nc2ccnc3cc(C(F)(F)F)ccc23)cc1)N1CCN(S(=O)(=O)c2ccc(Cl)cc2)CC1 | -34 | -20 | -15 | -13 |  |  | > 3160 | >3160 | <100 |  |
| O=C(c1ccc(Nc2ccnc3cc(C(F)(F)F)ccc23)cc1)N1CC=C(c2ccc(Cl)cc2)CC1 | -16 | -7 |  |  |  |  | 1000 | 316 | <100 | Activity (Rattus norvegicus [10]): -11 mmHg; Activity (Rattus norvegicus [11]): -3 mmHg |
| COc1ccc(N2CCN(C(=O)c3ccc(Nc4ccnc5cc(C(F)(F)F)ccc45)cc3)CC2)cc1 |  |  |  |  | -19 | -18 |  |  |  |  |
| O=C(c1ccc(Nc2ccnc3cc(C(F)(F)F)ccc23)cc1)N1CCN(c2[nH]cnc3ncnc2-3)CC1 |  |  |  |  | -4 | -3 |  |  |  |  |
| O=C(c1ccc(Nc2ccnc3cc(C(F)(F)F)ccc23)cc1)N1CCNCC1 |  |  |  |  |  |  | 1780 | 1000 |  | Activity (Rattus norvegicus [12]): -7 mmHg; Activity (Rattus norvegicus [13]): -8 mmHg; Activity (Rattus norvegicus [14]): -22 mmHg; Activity (Rattus norvegicus [15]): -15 mmHg; Dose (Mus musculus [16]): 100 mg/kg; Activity (Rattus norvegicus [17]): inactive |
| CN(C)S(=O)(=O)N1CCN(C(=O)c2ccc(Nc3ccnc4cc(C(F)(F)F)ccc34)cc2)CC1 | -6 | -18 | -2 | -6 |  |  | > 3160 | >3160 | 100 |  |
| Cc1ccc(S(=O)(=O)N2CCN(C(=O)c3ccc(Nc4ccnc5cc(C(F)(F)F)ccc45)cc3)CC2)cc1 | -25 | -42 |  |  |  |  |  |  |  |  |
